Among the data in BindingDB's records for doi:10.1021/jm010816q (Eth Zurich, 2001) are Kd values, retold here.

The target in assay [1] is Somatostatin receptor type 2 (Homo sapiens, UniProt P30874). Description: Binding assay at human somatostatin receptor 2 (hsst2) expressed in CCL-39 cells using LTT-CST-14-(Tyr10) as radioligand. In a few lines:
(§1)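 Chinese hamster lung fibroblast CCL39 cells stably expressing each hsst receptor; crude membrane homogenates in 10 mM HEPES pH 7.5, 0.5% BSA, 5 mM MgCl2, 5 mg/mL bacitracin. Vacuum filtration, bound radioactivity counted. Triplicate curves fitted by nonlinear regression; pKD reported.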

In assay [2] the target is Somatostatin receptor type 5 (Homo sapiens, UniProt P35346). Description: Binding assay at human somatostatin receptor 5 (hsst5) expressed in CCL-39 cells using LTT-CST-14-(Tyr10) as radioligand. In a few lines:
as §1

Assay [3] concerns the target Somatostatin receptor type 3 (Homo sapiens, UniProt P32745). Description: Binding assay at human somatostatin receptor 3 (hsst3) expressed in CCL-39 cells using LTT-CST-14-(Tyr10) as radioligand. The essentials:
as §1

The target of assay [4] is Somatostatin receptor type 1 (Homo sapiens, UniProt P30872). Description: Binding assay at human somatostatin receptor 1 (hsst1) expressed in CCL-39 cells using LTT-CST-14-(Tyr10) as radioligand. The essentials: as §1
Somatostatin receptor type 1, sequence (P30872 whole entry): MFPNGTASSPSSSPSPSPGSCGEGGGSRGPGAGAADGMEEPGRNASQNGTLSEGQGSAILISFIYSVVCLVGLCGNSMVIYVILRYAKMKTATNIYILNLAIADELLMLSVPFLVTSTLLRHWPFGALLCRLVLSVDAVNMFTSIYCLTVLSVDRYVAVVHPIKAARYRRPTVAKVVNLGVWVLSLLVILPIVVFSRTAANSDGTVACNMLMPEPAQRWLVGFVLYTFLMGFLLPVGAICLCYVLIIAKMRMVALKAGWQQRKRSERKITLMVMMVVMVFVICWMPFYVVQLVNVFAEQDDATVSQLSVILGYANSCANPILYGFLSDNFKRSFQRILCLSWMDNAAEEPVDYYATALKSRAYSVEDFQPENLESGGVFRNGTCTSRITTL
The target in assay [5] is Somatostatin receptor type 4 (Homo sapiens, UniProt P31391). Description: Binding assay at human somatostatin receptor 4 (hsst4) expressed in CCL-39 cells using LTT-CST-14-(Tyr10) as radioligand. In a few lines: as §1
Somatostatin receptor type 4, sequence (P31391 whole entry): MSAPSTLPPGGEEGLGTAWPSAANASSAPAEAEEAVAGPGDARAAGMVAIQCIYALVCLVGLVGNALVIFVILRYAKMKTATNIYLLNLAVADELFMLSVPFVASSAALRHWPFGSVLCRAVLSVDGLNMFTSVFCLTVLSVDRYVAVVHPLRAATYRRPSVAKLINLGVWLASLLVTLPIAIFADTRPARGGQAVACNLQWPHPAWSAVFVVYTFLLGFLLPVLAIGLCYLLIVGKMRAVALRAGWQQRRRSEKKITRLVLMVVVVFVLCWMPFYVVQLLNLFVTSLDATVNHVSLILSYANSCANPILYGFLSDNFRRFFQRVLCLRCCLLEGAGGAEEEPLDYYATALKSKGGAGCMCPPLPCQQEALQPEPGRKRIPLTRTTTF

Residues, ends and D or L forms follow the SMILES beside them. Some results are limits rather than exact numbers.

Somatostatin receptor type 2, sequence (P30874 whole entry): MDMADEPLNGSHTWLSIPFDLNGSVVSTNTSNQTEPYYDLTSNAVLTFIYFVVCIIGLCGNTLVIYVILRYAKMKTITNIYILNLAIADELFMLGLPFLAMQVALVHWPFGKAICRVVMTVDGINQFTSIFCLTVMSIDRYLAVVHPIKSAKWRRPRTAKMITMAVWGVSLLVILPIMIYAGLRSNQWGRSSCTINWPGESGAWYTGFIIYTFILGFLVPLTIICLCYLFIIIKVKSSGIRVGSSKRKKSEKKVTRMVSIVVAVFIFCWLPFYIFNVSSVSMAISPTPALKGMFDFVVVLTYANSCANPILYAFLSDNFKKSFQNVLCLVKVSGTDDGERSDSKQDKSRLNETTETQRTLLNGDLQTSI
Somatostatin receptor type 3, sequence (P32745 whole entry): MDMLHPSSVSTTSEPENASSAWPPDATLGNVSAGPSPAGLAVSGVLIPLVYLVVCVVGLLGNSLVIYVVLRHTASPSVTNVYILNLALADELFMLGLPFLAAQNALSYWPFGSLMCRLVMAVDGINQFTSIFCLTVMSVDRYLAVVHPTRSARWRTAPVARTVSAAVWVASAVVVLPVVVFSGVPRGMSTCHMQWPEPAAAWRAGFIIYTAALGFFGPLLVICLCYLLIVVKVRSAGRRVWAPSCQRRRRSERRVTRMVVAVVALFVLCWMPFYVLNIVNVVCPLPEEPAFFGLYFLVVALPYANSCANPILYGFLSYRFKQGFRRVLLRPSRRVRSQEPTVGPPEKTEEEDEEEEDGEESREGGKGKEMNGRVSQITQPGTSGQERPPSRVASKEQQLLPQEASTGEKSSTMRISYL
Somatostatin receptor type 5, sequence (P35346 whole entry): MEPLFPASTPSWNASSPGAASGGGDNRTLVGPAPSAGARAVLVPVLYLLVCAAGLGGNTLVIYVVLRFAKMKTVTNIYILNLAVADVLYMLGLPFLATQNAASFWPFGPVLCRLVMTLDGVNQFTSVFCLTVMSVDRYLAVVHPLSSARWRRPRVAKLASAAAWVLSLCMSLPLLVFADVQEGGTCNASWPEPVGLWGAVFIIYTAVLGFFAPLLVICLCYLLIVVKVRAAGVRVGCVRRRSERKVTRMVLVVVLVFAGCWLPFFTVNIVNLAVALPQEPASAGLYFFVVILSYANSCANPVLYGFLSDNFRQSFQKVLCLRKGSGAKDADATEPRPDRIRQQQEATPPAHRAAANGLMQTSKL

What is called Kd is the free concentration of one partner at which half of the binding sites on the other are occupied at equilibrium, for simple one-to-one binding. A high value points to lower affinity. Take `CC(=O)N[C@H](CC(=O)NC[C@H](CCCCN)C(=O)N[C@H](CC(=O)N[C@H](CC(N)=O)Cc1ccccc1)Cc1c[nH]c2ccccc12)[C@@H](C)O`: the Kd was > 10 µM in assay [1]; > 10 µM in assay [2]; > 10 µM in assay [3]; 13.2 µM in assay [4]; 0.083 µM in assay [5].

For the compound `CC(=O)N[C@H](CC(=O)N[C@@H](CCCCN)CC(=O)N[C@H](CC(=O)N[C@H](CC(N)=O)Cc1ccccc1)Cc1c[nH]c2ccccc12)[C@@H](C)O`, the Kd is > 100 µM in assay [1]; > 100 µM in assay [2]; > 10 µM in assay [3]; > 100 µM in assay [4]; > 100 µM in assay [5].

Turning to `CC(=O)N[C@H](C(=O)N[C@@H](CCCCN)C(=O)N[C@@H](Cc1c[nH]c2ccccc12)C(=O)N[C@@H](Cc1ccccc1)C(N)=O)[C@@H](C)O` (Ac-TKWF-NH2), the Kd was > 100 µM in assay [1]; > 100 µM in assay [2]; > 10 µM in assay [3]; > 100 µM in assay [4]; > 10 µM in assay [5].
